Reference: ChEMBL document CHEMBL3272253, “Relationship of molecular structure to in vivo scintigraphic distribution patterns of carbon-11 labeled compounds. 3. (11C)Hydantoins” (J Med Chem, 1976)

Key:
Details in all cases: in vivo; call rule not given here
[1] = Drug level in iv dosed dog lung by gamma-scintillation counting analysis; assay type: ADME, organism-based, Canis lupus familiaris
Method in brief: (§1)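 Carbon-11-labeled hydantoin, 1–59 mCi of final product, dissolved in 1–1.5% aqueous NaOH and given iv to dogs. Distribution imaged serially for up to 2 hr or more with a scintillation camera fitted with a pinhole collimator (1-cm hyperbolic aperture), with whole-body scintiphotos at about 5 and 30 min. Readout is qualitative to semiquantitative; no coincidence imaging.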

Canis familiaris [2] = experiment: Drug level in iv dosed dog by gamma-scintillation counting analysis; assay type: ADME, organism-based, Canis lupus familiaris; method in brief: as §1
[3] = Drug level in iv dosed dog kidney by gamma-scintillation counting analysis; assay type: ADME, organism-based, Canis lupus familiaris; method in brief: as §1
[4] = Drug excretion in iv dosed dog urine by gamma-scintillation counting analysis; assay type: ADME, organism-based, Canis lupus familiaris; method in brief: as §1
Liver [5] = experiment: Drug level in iv dosed dog liver by gamma-scintillation counting analysis; assay type: ADME, organism-based, Canis lupus familiaris; method in brief: as §1
[6] = Drug excretion in iv dosed dog bile after 5 to 30 mins by gamma-scintillation counting analysis; assay type: ADME, organism-based, Canis lupus familiaris; method in brief: as §1
Brain [7] = experiment: Drug level in iv dosed dog brain after 5 to 30 mins by gamma-scintillation counting analysis; assay type: ADME, organism-based, Canis lupus familiaris; method in brief: as §1
[8] = Drug level in iv dosed dog vein by gamma-scintillation counting analysis; assay type: ADME, organism-based, Canis lupus familiaris; method in brief: as §1
[9] = Drug level in iv dosed dog skeletal muscle after 40 mins by gamma-scintillation counting analysis; assay type: ADME, organism-based, Canis lupus familiaris, Muscle tissue
Method in brief: (§2)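 Dogs received the 11C-labeled hydantoin iv in 1–1.5% aqueous NaOH. Organs and tissues were taken at necropsy 40 min after dosing and placed at fixed geometrical positions in front of a thallium-activated NaI scintillation detector. Detected scintillation events gave quantitative estimates of tissue activity.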

Liver [10] = experiment: Drug level in iv dosed dog liver after 40 mins by gamma-scintillation counting analysis; assay type: ADME, organism-based, Canis lupus familiaris; method in brief: as §2
Brain [11] = experiment: Drug level in iv dosed dog brain by gamma-scintillation counting analysis; assay type: ADME, organism-based, Canis lupus familiaris; method in brief: as §1
[12] = Drug level in iv dosed dog pancreas after 40 mins by gamma-scintillation counting analysis; assay type: ADME, organism-based, Canis lupus familiaris; method in brief: as §2
[13] = Drug level in iv dosed dog heart after 40 mins by gamma-scintillation counting analysis; assay type: ADME, organism-based, Canis lupus familiaris; method in brief: as §2
[14] = Drug level in iv dosed dog stomach after 40 mins by gamma-scintillation counting analysis; assay type: ADME, organism-based, Canis lupus familiaris; method in brief: as §2
[15] = Drug level in iv dosed dog mesenteric fat after 40 mins by gamma-scintillation counting analysis; assay type: ADME, organism-based, Canis lupus familiaris; method in brief: as §2
[16] = Drug level in iv dosed dog cerebrospinal fluid after 40 mins by gamma-scintillation counting analysis; assay type: ADME, organism-based, Canis lupus familiaris; method in brief: as §2
[17] = Drug level in iv dosed dog omentum after 40 mins by gamma-scintillation counting analysis; assay type: ADME, organism-based, Canis lupus familiaris; method in brief: as §2
Brain [18] = experiment: Drug level in iv dosed dog brain after 40 mins by gamma-scintillation counting analysis; assay type: ADME, organism-based, Canis lupus familiaris; method in brief: as §2
[19] = Drug level in iv dosed dog kidney after 40 mins by gamma-scintillation counting analysis; assay type: ADME, organism-based, Canis lupus familiaris; method in brief: as §2
[20] = Drug level in iv dosed dog blood after 40 mins by gamma-scintillation counting analysis; assay type: ADME, organism-based, Canis lupus familiaris; method in brief: as §2
[21] = Drug level in iv dosed dog lung after 40 mins by gamma-scintillation counting analysis; assay type: ADME, organism-based, Canis lupus familiaris; method in brief: as §2
[22] = Drug excretion in iv dosed dog bile by gamma-scintillation counting analysis; assay type: ADME, organism-based, Canis lupus familiaris; method in brief: as §1
Nucleic Acid [23] = experiment: Ratio of drug level in iv dosed dog lung to temporal muscle after 80 mins by gamma-scintillation counting analysis; assay type: ADME, organism-based, Canis lupus familiaris
Method in brief: (§3)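 Dogs were dosed iv with 11C-labeled hydantoin. Tissues and fluids were collected at necropsy 73 or 80 min post-dose and counted at fixed geometry in front of a thallium-activated NaI scintillation detector. Values are cpm/g of tissue divided by cpm/g of temporal muscle.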

Nucleic Acid [24] = experiment: Ratio of drug level in iv dosed dog pancreas to temporal muscle after 80 mins by gamma-scintillation counting analysis; assay type: ADME, organism-based, Canis lupus familiaris; method in brief: as §3
Nucleic Acid [25] = experiment: Ratio of drug level in iv dosed dog washed heart to temporal muscle after 80 mins by gamma-scintillation counting analysis; assay type: ADME, organism-based, Canis lupus familiaris
Method in brief: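 Dogs received the [11C]-labeled hydantoin intravenously. At necropsy 80 min post-injection, the heart was washed and collected with temporal muscle. Each sample was placed at a fixed position before a thallium-activated NaI scintillation detector. The ratio is cpm/g tissue over cpm/g temporal muscle.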

Nucleic Acid [26] = experiment: Ratio of drug level in iv dosed dog liver to temporal muscle after 80 mins by gamma-scintillation counting analysis; assay type: ADME, organism-based, Canis lupus familiaris; method in brief: as §3
[27] = Drug excretion in iv dosed dog urine after 1 hr by gamma-scintillation counting analysis; assay type: ADME, organism-based, Canis lupus familiaris
Nucleic Acid [28] = experiment: Ratio of drug level in iv dosed dog stomach to temporal muscle after 80 mins by gamma-scintillation counting analysis; assay type: ADME, organism-based, Canis lupus familiaris; method in brief: as §3
Canis familiaris [29] = experiment: Drug level in iv dosed dog after 5 to 30 mins by gamma-scintillation counting analysis; assay type: ADME, organism-based, Canis lupus familiaris; method in brief: as §1
Nucleic Acid [30] = experiment: Ratio of drug level in iv dosed dog mesenteric fat to temporal muscle after 80 mins by gamma-scintillation counting analysis; assay type: ADME, organism-based, Canis lupus familiaris; method in brief: as §3
Nucleic Acid [31] = experiment: Ratio of drug level in iv dosed dog brain to temporal muscle after 80 mins by gamma-scintillation counting analysis; assay type: ADME, organism-based, Canis lupus familiaris; method in brief: as §3
Nucleic Acid [32] = experiment: Ratio of drug level in iv dosed dog blood to temporal muscle after 80 mins by gamma-scintillation counting analysis; assay type: ADME, organism-based, Canis lupus familiaris; method in brief: as §3
Nucleic Acid [33] = experiment: Ratio of drug level in iv dosed dog spleen to temporal muscle after 80 mins by gamma-scintillation counting analysis; assay type: ADME, organism-based, Canis lupus familiaris; method in brief: as §3
Nucleic Acid [34] = experiment: Ratio of drug level in iv dosed dog kidney to temporal muscle after 80 mins by gamma-scintillation counting analysis; assay type: ADME, organism-based, Canis lupus familiaris; method in brief: as §3
Nucleic Acid [35] = experiment: Ratio of drug level in iv dosed dog bile to temporal muscle after 80 mins by gamma-scintillation counting analysis; assay type: ADME, organism-based, Canis lupus familiaris; method in brief: as §3

Compound	Drug uptake [1]	Drug uptake (Canis familiaris [2])	Drug uptake [3]	Drug excretion [4]	Drug uptake (Liver [5])	Drug excretion [6]	Drug uptake (Brain [7])	Drug uptake (Brain [11])	Drug excretion [22]	also measured
CCCC1(CCC)NC(=O)N[11C]1=O	Active	Active	Active	metabolite_detected	Active	metabolite_notdetected	Not Active			
CC(C)CC1(CC(C)C)NC(=O)N[11C]1=O	Active	Active	Active	metabolite_detected	Active	metabolite_notdetected	Not Active			
O=C1N[11C](=O)C(c2ccccc2)(c2ccccc2)N1			Active	metabolite_detected				Active	metabolite_detected	Drug uptake [9]: Active; Drug uptake (Liver [10]): Active; Drug uptake [12]: Active; Drug uptake [13]: Active; Drug uptake [14]: Active; Drug uptake [15]: Active; Drug uptake [16]: Active; Drug uptake [17]: Active; Drug uptake (Brain [18]): Active; Drug uptake [19]: Active; Drug uptake [20]: Active; Drug uptake [21]: Active
O=C1N[11C](=O)C(c2ccc(Cl)cc2)(c2ccc(Cl)cc2)N1			Active	metabolite_detected				Active	metabolite_detected	
O=C1N[11C](=O)C(c2ccccc2)N1c1ccccc1 (stereo unspecified)			Active	metabolite_detected				Active	metabolite_detected	
O=C1NC(c2ccccc2)[11C](=O)N1 (stereo unspecified)										Ratio (Nucleic Acid [23]): 1.05; Ratio (Nucleic Acid [24]): 0.63; Ratio (Nucleic Acid [25]): 0.71; Ratio (Nucleic Acid [26]): 2.25; Drug excretion [27]: metabolite_detected; Ratio (Nucleic Acid [28]): 0.76; Drug uptake (Canis familiaris [29]): Active; Ratio (Nucleic Acid [30]): 0.25; Ratio (Nucleic Acid [31]): 0.73; Ratio (Nucleic Acid [32]): 0.93; Ratio (Nucleic Acid [33]): 0.81; Ratio (Nucleic Acid [34]): 1.91; Ratio (Nucleic Acid [35]): 0.83

Second part, led by results:

Drug uptake [1]	Drug uptake (Canis familiaris [2])	Drug uptake [3]	Drug excretion [4]	Drug uptake (Liver [5])	Drug excretion [6]	Drug uptake (Brain [7])	Drug uptake (Brain [11])	Drug excretion [22]	Compound	also measured
Active	Active	Active	metabolite_detected	Active					CSCCC1NC(=O)N[11C]1=O (stereo unspecified)	
Active	Active	Active	metabolite_detected	Active	metabolite_notdetected	Not Active			CCC1(CC)NC(=O)N[11C]1=O	
Active	Active	Active	metabolite_detected	Active	metabolite_notdetected	Not Active			CC1(CCC(=O)O)NC(=O)N[11C]1=O (stereo unspecified)	Drug uptake [8]: Active
